Reference: the RNAGym collection of RNA variant scans (doi:10.1126/science.aae0568)
Fewer inactive variants are shown than the library holds.

B1: tRNA (parent)
chain: GUUCCGUUGGCGUAAUGGUAACGCGUCUCCCUCCUAAGGAGAAGACUGCGGGUUCGAGUCCCGUACGGAACG

Variants of: B1
Assay: yeast fitness relative to wild type (ratio to wild type); higher = fitter; tRNA-Arg(CCU), competitive growth, 37 C, YPD
Method in brief: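 Changes in genotype frequencies gave Darwinian fitness relative to wild type. Frequencies were read by 100-nucleotide paired-end sequencing of gene amplicons before and after pooled Saccharomyces cerevisiae strains, carrying tRNA-Arg(CCU) gene variants at the native locus, were competed in YPD at 37°C for 24 hours in six replicates. A genotype was kept only with ≥ 100 starting reads, and estimates < 0.5 were set to 0.5.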

Variant	yeast fitness
G18C C30U C31G G50A	≤ 0.5
U19A C22G G23C C30G C34A C55U	≤ 0.5
G18A G41C A42G U54A	≤ 0.5
G18A C22U	0.636
G18U C31U G63A	0.527
G18C G48A U53G	≤ 0.5
G18C C27U C61A	≤ 0.5
U19A C24G G25A C46G G52A A65C	≤ 0.5
U19A C27G A65U	≤ 0.5
G18A C27A G68C	≤ 0.5
G18C G48A C66U	0.545
G18A A37G C61U	≤ 0.5
G18A A43C C66G	0.505
G18C C29G A36C G44C G50A	0.526
G18A G25A C29G C34A G63C	≤ 0.5
G18A C34U A40G U47C	≤ 0.5
U19A C24G C61U	≤ 0.5
G18C C33G C49A C55U	0.517
G18C C22A	0.582
U19A A70U	1.03
U19A A70C	1.03
G18C C33A A36C G51C	≤ 0.5
G18A A20U C31U	0.545
G18C A21G G56A	0.575

Variant	yeast fitness
G18A C62G G68U	≤ 0.5
G18A C62G G68C	≤ 0.5
G18C G23A G25C A37G A65G	≤ 0.5
G18A C24G C27U C62U	≤ 0.5
G18A A57U G58C	≤ 0.5
G18A A42C C61A	≤ 0.5
U19A C22G A45U C49U U64A	≤ 0.5
U19A A40G C55G	≤ 0.5
G18C C29U A70C	≤ 0.5
G18C C24G U35C G50C C55G	≤ 0.5
U19A C24U G38A U54C C55U C66A	≤ 0.5
G18C U26C U28A A65U	≤ 0.5
G18C C24G A36C G38C G58C	≤ 0.5
G18A C60A G67A	≤ 0.5
G18A C22G C27G C49U G58A	0.608
G18A C49A A65U	0.558
G18C C34G G58C	≤ 0.5
G18C A57U C61U	≤ 0.5
G18A A57G G58C	0.63
G18C G41C A43C C55U	≤ 0.5
U19A A36U	0.653
G18C U47A A70U	≤ 0.5
G18A A36U	0.66
U19A A20C A21G C30G C55G	0.573

Variant	yeast fitness
U19A A21G C27U C33U G67C	≤ 0.5
G18A C30U C55A	0.592
G18A C46U	0.749
G18A C46A	0.692
G18A C46G	0.749
G18C A20G C30A	≤ 0.5
G18C G38A A43U A45G A57G U59C	≤ 0.5
G18A C31A	0.554
U19A C24G G38A G58C C60U C62U C66U	≤ 0.5
G18A U59C A69G	≤ 0.5
G18A C49U U54C	0.539
G18C A45U	0.549
G18C C24U C29G C30G	0.593
U19A C30G A36G A57U A65U	≤ 0.5
U19A C29G C46A G68C	≤ 0.5
U19A C27A A45C	0.557
G18C G48A C55A	≤ 0.5
G18C C27U G68C	0.548
G18A C49U	0.892
G18C G23A C61A	≤ 0.5
G18C G23A C61U	≤ 0.5
U19A A42G G67U	0.585
U19A A21C G25C C31G C33U G67A	≤ 0.5
G18C C27G G48A C66G G67A	≤ 0.5

Variant	yeast fitness
G18A G25A	0.665
G18C C60U G67A	≤ 0.5
G18A A45C C55U C61G	≤ 0.5
U19A C34G A43C C49U	≤ 0.5
U19A C24U A69U	0.746
G18C A69U	0.695
G18C C22U C34G	0.688
G18A C31A G56C A69C	≤ 0.5
G18A G41C A42C C49U	0.522
G18C U28C	0.663
G18C G25C C33U C61U	≤ 0.5
G18A C30U A40U G44C	≤ 0.5
G18A U35C U47C G50C	≤ 0.5
G18A C46U C49U U59C G68A	≤ 0.5
U19A A20G G56A	0.956
G18C G25C	0.677
G18A A20U C29G A37U	0.563
G18A C55U	0.554
G18A C55G	0.554
G18A G51C A65G	≤ 0.5
G18U A45U U59C	0.542
U19A A37C	0.778
U19A A37U	0.747
G18C C24G A36C G38C U54C G58C	≤ 0.5

Variant	yeast fitness
U19A A36U G50U C61U	≤ 0.5
G18A A20U C49G U54A G68U A69U	≤ 0.5
U19A A37U A43G A57G	0.594
G18A G25C A43U A69C	≤ 0.5
G18A C24G G38C	0.724
G18C A40C C49G G63A	0.553
G18A C22A U28C A40C	≤ 0.5
G18A C46U U59C G68A	0.53
G18A C24U U47G	≤ 0.5
G18C A43C	0.719
G18C C27U G38A G39C U64C	≤ 0.5
U19A C24U G38A U54C	≤ 0.5
U19A C22U A40U G51C C66U A70G	≤ 0.5
U19A C27A C31A G52A G58C A70G	≤ 0.5
G18C U35A A45C G48A	≤ 0.5
U19A C27U A57G	0.725
G18A G50C G56C	≤ 0.5
G18C A20U U53C A69U	≤ 0.5
G18A C24A	0.564
G18A C31G A70U	0.687
U19A C27U A45U C62A	≤ 0.5
G18C C30G C46U G48A U54G	≤ 0.5
G18A A40U A42U A65C	0.534
G18A U28C	0.739

Variant	yeast fitness
U19A A42G U47C	≤ 0.5
U19A C31U	0.954
G18A U19A C27U	0.707
G18C A37C C49G A70G	≤ 0.5
U19A C30G	0.671
G18C A20G C55U G67C	≤ 0.5
G18A A69C	0.926
G18C C29U	0.546
G18A U19C C27G C61A U64G C66U	≤ 0.5
G18C C33G A36C C46A	≤ 0.5
G18C U35G G41C G56A A65G C66U	≤ 0.5
G18A A21C C30U C34A	≤ 0.5
U19A C31G A70U	0.919
G18C A40G A42G C66G	≤ 0.5
G18A U59G	0.776
G18A C31U A70G	0.726
G18A C31U A70U	0.656
G18C G44A C62G	≤ 0.5
G18A G44A	0.637
G18A G44C	0.767
G18C A36C	≤ 0.5
G18C C22A C29U A45C A69U	≤ 0.5
G18A A43G A65C	0.595
G18C C34G G39C	≤ 0.5

Variant	yeast fitness
G18A G25C C30G G41U A57U	≤ 0.5
G18C A40C C49G	≤ 0.5
G18A C30U A40G C46U	≤ 0.5
U19A C31G A65U	0.582
U19A C30G A43C U47C U54C	≤ 0.5
U19A C31G G38C A40C G56A	0.569
G18C C22A C29U A45C	≤ 0.5
U19A A36G U59A	≤ 0.5
G18A C27U C31A	≤ 0.5
G18A A45C C49U	0.667
G18C U53C C61U	≤ 0.5
G18A G25C A70U	0.555
G18C C24G C46A	≤ 0.5
G18C C24G C46G	≤ 0.5
G18A C30A U32A U35G G67A	≤ 0.5
U19A A37C C49G	0.501
G18A A40C U47G A65C	≤ 0.5
G18A C29U C31A C66U	≤ 0.5
G18A G51A A70G	≤ 0.5
U19A C29G U54C G58A	≤ 0.5
G18C G51A A69G	≤ 0.5
U19A A21U	0.854
G18A A20U C62A A70C	0.552
